Assay results from ChEMBL document CHEMBL4118112, “Synthesis and Evaluation of the First Fluorescent Antagonists of the Human P2Y2 Receptor Based on AR-C118925” (J Med Chem, 2018).
Values belong to the compound of their own block, whether it stands above or below them. Active and inactive are the calls of the source. The rule behind the calls is not given here.

What was measured:
P2Y purinoceptor 2 [1] = target: T1, P2Y purinoceptor 2 (Homo sapiens, UniProt P41231); assay: (§1) Antagonist activity at human P2Y2R expressed in human 1321N1 cells assessed as inhibition of UTPgammaS-activated calcium-mobilization preincubated for 45 mins measured every 1.52 secs for 200 secs after the addition of UTPgammaS at 15 secs by fluo-4AM-based fluorescence assay; format: functional, cell-based
Summary of the method: (§2)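 hP2Y2R in 1321N1 astrocytoma cells. Calcium mobilization was driven by UTPγS. Single-concentration lines: compound at 10 µM, inhibition scored against the 0.1 µM UTPγS response (n=3). For the pKb line, the UTPγS concentration-response curve was run with a single antagonist concentration added, and pKb was calculated from the curve shift with the Gaddum equation.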

P2Y purinoceptor 2 [2] = target: T1, P2Y purinoceptor 2; assay: as §1, with “calcium-mobilization at 10 uM” for “calcium-mobilization”, “assay relative to UTPgammaS” for “assay”; format: functional, cell-based; summary of the method: as §2
P2Y purinoceptor 2 [3] = target: T1, P2Y purinoceptor 2; assay: Displacement of (E)-2-((5-(7-Chloro-2-((3-((2-(6-(3-(5,5-difluoro-7,9-dimethyl-5H-5-lambda4,6-lambda4-dipyrrolo[1,2-c:2,1-f ][1,3,2]diazaborinin-3-yl)-propanamido)hexanamido)ethyl)amino)-3-oxopropyl)amino)-4Hbenzo[5,6]cyclohepta[1,2-d]thiazol-4-yl)-2-oxo-4-thioxo-3,4-dihydropyrimidin-1(2H)-yl)methyl)-N-(1H-tetrazol-5-yl)thiazole-4-carboxamide from human N-terminal NLuc-tagged P2Y2R expressed in human 1321N1 cells incubated for 1 hr by furimazine-based NanoBRET assay; format: cell-based
Summary of the method: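 Competition binding in 1321N1 cells expressing N-terminal NanoLuc-hP2Y2R. The fluorescent tracer was used at 1 µM (or the bodipy A tracer at 100 nM) against increasing concentrations of unlabeled ligand. After furimazine addition the BRET signal was read and pKi estimated; mean ± SEM of separate experiments.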

P2Y purinoceptor 2 [4] = target: T1, P2Y purinoceptor 2; assay: Binding affinity to recombinant human N-terminal NLuc-tagged P2Y2R expressed in human 1321N1 cells incubated for 1 hr in presence of AR-C118925 by furimazine-based NanoBRET assay; format: cell-based
Summary of the method: (§3)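 N-terminally NanoLuc-tagged hP2Y2R was stably expressed in 1321N1 cells. Cells were treated with increasing concentrations of fluorescent conjugate, or a fixed 10 µM for screening, with or without 10 µM AR-C118925 to define nonspecific binding. Furimazine substrate was then added and the BRET signal read. pKd came from saturation binding curves; mean ± SEM of separate experiments.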

P2Y purinoceptor 2 [5] = target: T1, P2Y purinoceptor 2; assay: Binding affinity to recombinant human N-terminal NLuc-tagged P2Y2R expressed in human 1321N1 cells at 10 uM incubated for 1 hr in presence of AR-C118925 by furimazine-based NanoBRET assay; format: cell-based; summary of the method: as §3
P2Y purinoceptor 2 [6] = target: T1, P2Y purinoceptor 2; assay: Binding affinity to human P2Y2R expressed in human 1321N1 cells assessed as localized membrane fluorescence at 100 nM after 30 mins in presence of AR-C118925 by confocal microscopy; format: cell-based
Summary of the method: (§4)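 1321N1 astrocytoma cells expressing untagged hP2Y2R were given 100 nM fluorescent ligand and incubated 30 min at 37°C, with or without 10 µM AR-C118925 (1). Single equatorial confocal images were then taken with the fluorescent ligand and/or antagonist still present. Membrane and intracellular fluorescence were examined; images are representative of 4 experiments.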

[7] = Drug uptake in human 1321N1 cells assessed as intracellular fluorescence at 100 nM after 30 mins by confocal microscopy; format: ADME, cell-based; conditions: 0.5 h, 0.1 µM; summary of the method: as §4
P2Y purinoceptor 2 [8] = target: T1, P2Y purinoceptor 2; assay: Antagonist activity at human P2Y2R expressed in human 1321N1 cells assessed as inhibition of UTPgammaS-activated calcium-mobilization at 10 uM preincubated for 45 mins measured every 1.52 secs for 200 secs after the addition of UTPgammaS at 15 secs by fluo-4AM-based fluorescence assay; format: functional, cell-based; summary of the method: as §2
P2Y purinoceptor 2 [9] = target: T1, P2Y purinoceptor 2; assay: Binding affinity to human P2Y2R expressed in human 1321N1 cells assessed as localized membrane fluorescence at 100 nM after 30 mins by confocal microscopy; format: cell-based; summary of the method: as §4

T1 sequence (P41231 whole entry): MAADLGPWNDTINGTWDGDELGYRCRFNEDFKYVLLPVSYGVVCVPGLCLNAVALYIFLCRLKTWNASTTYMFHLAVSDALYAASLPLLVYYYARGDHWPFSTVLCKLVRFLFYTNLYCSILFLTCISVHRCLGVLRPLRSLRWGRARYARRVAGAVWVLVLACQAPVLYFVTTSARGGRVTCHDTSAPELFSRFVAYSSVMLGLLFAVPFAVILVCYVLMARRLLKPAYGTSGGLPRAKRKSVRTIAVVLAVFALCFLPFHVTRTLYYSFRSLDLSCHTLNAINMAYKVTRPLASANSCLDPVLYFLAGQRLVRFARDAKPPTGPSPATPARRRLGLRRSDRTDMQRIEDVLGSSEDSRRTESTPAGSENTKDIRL

inhibition (P2Y purinoceptor 2 [2]): < 50%
SMILES: Cn1cc(C2c3ccc(Cl)cc3C=Cc3sc(NCc4ccccc4)nc32)c(=S)[nH]c1=O (configuration not stated)

inhibition (P2Y purinoceptor 2 [2]): < 50% | pKb (P2Y purinoceptor 2 [1]): < 5 | inhibition (P2Y purinoceptor 2 [3]): Dose-dependent effect
SMILES: CCOCCNc1nc2c(s1)C=Cc1cc(Cl)ccc1[C@@H]2c1cn(C)c(=O)[nH]c1=S

pKb (P2Y purinoceptor 2 [1]): 7.11 | Ki (P2Y purinoceptor 2 [3]): 129 nM | inhibition (P2Y purinoceptor 2 [3]): Dose-dependent effect
SMILES: Cc1ccc2c(c1)C=Cc1cc(C)ccc1C2c1cn(Cc2nc(C(=O)Nc3nnn[nH]3)cs2)c(=O)[nH]c1=S

Kd (P2Y purinoceptor 2 [4]): 2750 nM
SMILES: Cc1ccc2c(c1)C=Cc1cc(C)ccc1C2c1cn(Cc2cc(C(=O)NCCNC(=O)COc3ccc(/C=C/C4=[N+]5C(=Cc6ccc(-c7cccs7)n6[B-]5(F)F)C=C4)cc3)cc(C(=O)Nc3nnn[nH]3)c2)c(=O)[nH]c1=S

inhibition (P2Y purinoceptor 2 [2]): < 50%
SMILES: Cn1cc(C2c3ccc(Cl)cc3C=Cc3sc(NCCc4ccccc4)nc32)c(=S)[nH]c1=O (configuration not stated)

Kd (P2Y purinoceptor 2 [4]): 2140 nM | pKb (P2Y purinoceptor 2 [1]): 6.3 | Ki (P2Y purinoceptor 2 [3]): 398 nM | inhibition (P2Y purinoceptor 2 [3]): Dose-dependent effect | Activity (P2Y purinoceptor 2 [5]): Active
SMILES: Cc1cc(C)n2c1C=C1C=CC(CCC(=O)NCCCCCC(=O)NCCNC(=O)CCNc3nc4c(s3)C=Cc3cc(Cl)ccc3C4c3cn(C)c(=O)[nH]c3=S)=[N+]1[B-]2(F)F (configuration not stated)

inhibition (P2Y purinoceptor 2 [2]): < 50%
SMILES: Cn1cc(C2c3ccc(Cl)cc3C=Cc3sc(Nc4ccccc4)nc32)c(=S)[nH]c1=O (configuration not stated)

Kd (P2Y purinoceptor 2 [4]): 89.1 nM
SMILES: Cc1cc(C)n2c1C=C1C=CC(CCC(=O)NCCNC(=O)CCNc3nc4c(s3)C=Cc3cc(Cl)ccc3C4c3cn(Cc4nc(C(=O)Nc5nnn[nH]5)cs4)c(=O)[nH]c3=S)=[N+]1[B-]2(F)F (configuration not stated)

pKb (P2Y purinoceptor 2 [1]): 6.43
SMILES: Cc1ccc2c(c1)C=Cc1cc(C)ccc1C2c1cn(Cc2nc(C(=O)O)cs2)c(=O)[nH]c1=S

Kd (P2Y purinoceptor 2 [4]): 891 nM
SMILES: O=C(CCNc1nc2c(s1)C=Cc1cc(Cl)ccc1C2c1cn(Cc2nc(C(=O)Nc3nnn[nH]3)cs2)c(=O)[nH]c1=S)NCCNC(=O)COc1ccc(/C=C/C2=[N+]3C(=Cc4ccc(-c5cccs5)n4[B-]3(F)F)C=C2)cc1 (configuration not stated)

Second part, the compound before the results:

SMILES: COCCNc1nc2c(s1)C=Cc1cc(Cl)ccc1C2c1cn(C)c(=O)[nH]c1=S (stereo in doubt; 20)
pKb (P2Y purinoceptor 2 [1]): 6.63

SMILES: CCOCCNc1nc2c(s1)C=Cc1cc(Cl)ccc1C2c1cn(C)c(=O)[nH]c1=S (racemic)
pKb (P2Y purinoceptor 2 [1]): 6.73

SMILES: CC(C)OCCNc1nc2c(s1)C=Cc1cc(Cl)ccc1C2c1cn(C)c(=O)[nH]c1=S (configuration not stated)
pKb (P2Y purinoceptor 2 [1]): 6.49

SMILES: COCCNc1nc2c(s1)C=Cc1cc(Cl)ccc1C2c1cn(C)c(=O)[nH]c1=S (racemic)
pKb (P2Y purinoceptor 2 [1]): 6.6

SMILES: Cn1cc(C2c3ccc(Cl)cc3C=Cc3sc(-c4ccccc4)nc32)c(=S)[nH]c1=O (configuration not stated)
inhibition (P2Y purinoceptor 2 [2]): < 50%

SMILES: CCOCCNc1nc2c(s1)C=Cc1cc(Cl)ccc1[C@H]2c1cn(C)c(=O)[nH]c1=S
pKb (P2Y purinoceptor 2 [1]): 6.74 to 6.78 | inhibition (P2Y purinoceptor 2 [3]): Dose-dependent effect

SMILES: Cc1ccc2c(c1)C=Cc1cc(C)ccc1C2c1cn(Cc2ccc(C(=O)Nc3nnn[nH]3)o2)c(=O)[nH]c1=S
inhibition (P2Y purinoceptor 2 [3]): Dose-dependent effect

SMILES: Cc1nc2c(s1)C=Cc1cc(Cl)ccc1C2c1cn(Cc2nc(C(=O)Nc3nnn[nH]3)cs2)c(=O)[nH]c1=S (configuration not stated)
pKb (P2Y purinoceptor 2 [1]): 6.48

SMILES: Cc1cc(C)n2c1C=C1C=CC(CCC(=O)NCCCCCC(=O)NCCOCCOCCNC(=O)CCNc3nc4c(s3)C=Cc3cc(Cl)ccc3C4c3cn(C)c(=O)[nH]c3=S)=[N+]1[B-]2(F)F (configuration not stated)
Kd (P2Y purinoceptor 2 [4]): 4170 nM | Activity (P2Y purinoceptor 2 [5]): Active

SMILES: O=c1[nH]c(=S)c(C2c3ccccc3CCc3ccccc32)cn1[C@@H]1O[C@H](COP(=O)(O)OP(=O)(O)C(Cl)(Cl)P(=O)(O)O)[C@@H](O)[C@H]1O
pKb (P2Y purinoceptor 2 [1]): 6.59 | Ki (P2Y purinoceptor 2 [3]): 83.2 nM | inhibition (P2Y purinoceptor 2 [3]): Dose-dependent effect

SMILES: Cn1cc(C2c3ccc(Cl)cc3C=Cc3sc(N4CCOCC4)nc32)c(=S)[nH]c1=O (configuration not stated)
inhibition (P2Y purinoceptor 2 [2]): < 50%

SMILES: O=C(CCCCCNC(=O)COc1ccc(/C=C/C2=[N+]3C(=Cc4ccc(-c5cccs5)n4[B-]3(F)F)C=C2)cc1)NCCNC(=O)CCNc1nc2c(s1)C=Cc1cc(Cl)ccc1C2c1cn(Cc2nc(C(=O)Nc3nnn[nH]3)cs2)c(=O)[nH]c1=S (configuration not stated)
Kd (P2Y purinoceptor 2 [4]): 129 nM | Activity (P2Y purinoceptor 2 [6]): inactive | Drug uptake [7]: Not Active | pKb (P2Y purinoceptor 2 [8]): 5.69 | Activity (P2Y purinoceptor 2 [9]): Active

SMILES: COCCNc1nc2c(s1)C=Cc1cc(Cl)ccc1C2c1cn(C)c(=O)[nH]c1=S (stereo in doubt; 21)
pKb (P2Y purinoceptor 2 [1]): 5.82

SMILES: Cc1cc(C)n2c1C=C1C=CC(CCC(=O)NCCNC(=O)CCNc3nc4c(s3)C=Cc3cc(Cl)ccc3C4c3cn(C)c(=O)[nH]c3=S)=[N+]1[B-]2(F)F (configuration not stated)
Kd (P2Y purinoceptor 2 [4]): 12300 nM | Activity (P2Y purinoceptor 2 [5]): Active

SMILES: Cc1ccc2c(c1)C=Cc1cc(C)ccc1C2c1cn(Cc2cc(C(=O)NCCOCCOCCNC(=O)COc3ccc(/C=C/C4=[N+]5C(=Cc6ccc(-c7cccs7)n6[B-]5(F)F)C=C4)cc3)cc(C(=O)Nc3nnn[nH]3)c2)c(=O)[nH]c1=S
Kd (P2Y purinoceptor 2 [4]): 759 nM

SMILES: Cc1nc2c(s1)C=Cc1cc(Cl)ccc1C2c1cn(C)c(=O)[nH]c1=S (configuration not stated)
pKb (P2Y purinoceptor 2 [1]): 5.99 | Ki (P2Y purinoceptor 2 [3]): 1550 nM | inhibition (P2Y purinoceptor 2 [3]): Dose-dependent effect

SMILES: CN1CCN(c2nc3c(s2)C=Cc2cc(Cl)ccc2C3c2cn(C)c(=O)[nH]c2=S)CC1 (configuration not stated)
inhibition (P2Y purinoceptor 2 [2]): < 50%

SMILES: Cn1cc(C2c3ccc(Cl)cc3C=Cc3sc(NCCOc4ccccc4)nc32)c(=S)[nH]c1=O (configuration not stated)
inhibition (P2Y purinoceptor 2 [2]): < 50%

SMILES: Cn1cc(C2c3ccc(Cl)cc3C=Cc3sc(N)nc32)c(=S)[nH]c1=O (configuration not stated)
pKb (P2Y purinoceptor 2 [1]): 6.56

SMILES: O=c1ccn([C@@H]2O[C@H](COP(=O)(O)OP(=O)(O)OP(=O)(O)S)[C@@H](O)[C@H]2O)c(=O)[nH]1 (some centres not stated)
Ki (P2Y purinoceptor 2 [3]): 3470 nM | inhibition (P2Y purinoceptor 2 [3]): Dose-dependent effect

SMILES: Cn1cc(C2c3ccc(Cl)cc3C=Cc3sc(N4CCCCC4)nc32)c(=S)[nH]c1=O (configuration not stated)
inhibition (P2Y purinoceptor 2 [2]): < 50%

SMILES: Cc1ccc2c(c1)C=Cc1cc(C)ccc1C2c1cn(C)c(=O)[nH]c1=S
inhibition (P2Y purinoceptor 2 [2]): < 50%
